Test results reported in ChEMBL document CHEMBL4699586, “Synthesis and biological evaluation of NQO1-activated prodrugs of podophyllotoxin as antitumor agents” (Bioorg Med Chem, 2020).
Calls of active or inactive are those of the source. The rule behind the calls is not given here.

How the values were obtained:
L02 = experiment: Cytotoxicity against NQO1-deficient human L02 cells assessed as reduction in cell viability incubated for 48 hrs by MTT assay; type: cell-based; conditions: L02, 48 h
Method in brief: (§1)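 Cell lines A549, HepG2, hypoxic A549/Hyp and HepG2/Hyp, taxol-resistant A549/T, and normal LO2. Log-phase cells allowed to adhere in 96-well plates, then exposed to compound for 48 h. MTT added for 2–3 h. Formazan dissolved in DMSO and absorbance read at 570 nm; IC50 derived.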

HepG2 [1] = experiment: Cytotoxicity against human HepG2 cells overexpressing NQO1 assessed as reduction in cell viability incubated for 48 hrs by MTT assay; type: functional, cell-based; conditions: HepG2, 48 h; method in brief: as §1
A549 [2] = experiment: Cytotoxicity against taxol-resistant human A549 cells assessed as reduction in cell viability incubated for 48 hrs by MTT assay; type: functional, cell-based; conditions: A549, 48 h; method in brief: as §1
A549 [3] = experiment: Cytotoxicity against human A549 cells overexpressing NQO1 assessed as reduction in cell viability incubated for 48 hrs by MTT assay; type: functional, cell-based; conditions: A549, 48 h; method in brief: as §1
A549 [4] = experiment: Cytotoxicity against hypoxia-induced human A549 cells assessed as reduction in cell viability incubated for 48 hrs by MTT assay; type: functional, cell-based; conditions: A549, 48 h; method in brief: as §1
HepG2 [5] = experiment: Cytotoxicity against hypoxia-induced human HepG2 cells assessed as reduction in cell viability incubated for 48 hrs by MTT assay; type: functional, cell-based; conditions: HepG2, 48 h; method in brief: as §1
HepG2 [6] = experiment: Induction of apoptosis in human HepG2 cells assessed as early apoptotic cells at 50 nM incubated for 24 hrs by annexin V-FITC and propidium iodide based flow cytometry analysis (reference value: 1.84 %); type: functional
HepG2 [7] = experiment: Induction of apoptosis in human HepG2 cells assessed as necrotic cells at 50 nM incubated for 24 hrs by annexin V-FITC and propidium iodide based flow cytometry analysis (reference value: 0.94 %); type: functional
Tubulin (Homo sapiens) = Tubulin (Homo sapiens) (UniProt P68371+Q9H4B7+P0DPH7+P68366+Q13509+Q71U36+P04350+Q3ZCM7+P07437+P68363+Q9BQE3+Q6PEY2+Q13885+Q9BVA1+Q9BUF5); experiment: Inhibition of microtubule assembly in human HepG2 cells at 50 nM incubated for 48 hrs by immunofluorescence microscopic analysis; type: cell-based
Method in brief: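 HepG2 seeded 12 h at 37 °C, 5% CO₂, then exposed 48 h alongside DMSO vehicle; methanol-fixed, permeabilized in 0.5% Triton X-100/PBS, α-tubulin primary antibody overnight at 4 °C, fluorescent secondary 1 h, DAPI nuclear counterstain; fluorescence microscopy imaging of microtubule networks.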

[8] = Toxicity in BALB/c mouse xenografted with human HepG2 cells assessed as damage in kidney at 5 to 10 mg/kg, ip administered every other day for 17 consecutive days and measured on day 17 by H&E staining based light microscopic analysis; type: organism-based; conditions: in vivo, 408 h, dose 5-10 mg/kg, time 17 day
Method in brief: (§2)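 Six-week-old BALB/c nude mice carrying s.c. HepG2 tumours (5×10⁶ cells in PBS) randomized at 70–100 mm³, 6 per group; i.p. dosing every other day for 17 days in 5% DMSO/40% PEG300/5% Tween 80/50% saline; day-17 organs fixed in 4% paraformaldehyde, paraffin-embedded, H&E stained, light microscopy versus control.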

Sus scrofa [9] = species: Sus scrofa; experiment: Inhibition of porcine tubulin polymerization at 3 uM in presence of NQO1 and NADPH measured for 1 hr for every 30 sec
Method in brief: (§3)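 Commercial tubulin polymerization kit run per manufacturer; test agent at 3 μM with vehicle control, with or without added NQO1 depending on group; absorbance at 340 nm read every 30 s for 1 h to give polymerization/depolymerization kinetic curves.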

[10] = Toxicity in BALB/c mouse xenografted with human HepG2 cells assessed as damage in lung at 5 to 10 mg/kg, ip administered every other day for 17 consecutive days and measured on day 17 by H&E staining based light microscopic analysis; type: organism-based; conditions: in vivo, 408 h, dose 5-10 mg/kg, time 17 day; method in brief: as §2
[11] = Metabolic stability in rat plasma at 10 uM incubated for 9 hrs in presence of NADPH by HPLC analysis; type: ADME, cell-free
Method in brief: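 Rat plasma deproteinized by vortexing and centrifugation (10000 rpm, 5 min); supernatant incubated with 10 μM substrate plus 2% Tween 80 at 37 °C for 0–540 min; after centrifugation, supernatant analysed by HPLC (UV 292 nm); run in triplicate.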

HepG2 [12] = experiment: Induction of cell cycle arrest in human HepG2 cells assessed as increase in cells accumulation at G2/M phase at 50 nM incubated for 24 hrs by propidium iodide based flow cytometry analysis relative to control; type: functional
Method in brief: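 HepG2 plated in 12-well plates for 24 h, treated with compound (50 nM) for 24 h. Harvested, washed twice in cold PBS, held in 70% ethanol for 3 h. RNase A treatment 1 h at ambient temperature, then PI stain. Phase distribution by flow cytometry, compared with DMSO control.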

HepG2 [13] = experiment: Induction of apoptosis in human HepG2 cells assessed as late apoptotic cells at 50 nM incubated for 24 hrs by annexin V-FITC and propidium iodide based flow cytometry analysis (reference value: 1.56 %); type: functional
[14] = target: T1, NAD(P)H dehydrogenase [quinone] 1 (Homo sapiens, UniProt P15559); experiment: Prodrug release assessed as recombinant NQO1 (unknown origin)-mediated N-(4-methylenecyclohexa-2,5-dienylidene)methanamine formation formation at 20 uM measured after 30 mins in presence of NADPH by HRMS analysis; type: ADME; conditions: 0.5 h
T1 sequence (P15559 whole entry, the tested form may be a part): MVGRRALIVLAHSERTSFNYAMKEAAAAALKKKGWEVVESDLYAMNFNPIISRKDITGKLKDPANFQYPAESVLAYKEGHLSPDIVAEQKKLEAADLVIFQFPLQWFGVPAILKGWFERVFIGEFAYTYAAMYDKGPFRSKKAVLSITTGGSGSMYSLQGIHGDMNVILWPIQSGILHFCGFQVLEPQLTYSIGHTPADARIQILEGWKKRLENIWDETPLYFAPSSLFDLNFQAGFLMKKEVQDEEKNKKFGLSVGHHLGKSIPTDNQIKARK
Method in brief: (§4)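 Recombinant NQO1 (final 10 μg/mL) added to start reaction in 10 mM PBS with 2% Tween 80, 100 μM NADPH and 20 μM prodrug. Incubated at 37 °C, stopped with cold acetonitrile and centrifuged cold. Supernatant analysed by HRMS for release fragments.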

[15] = Toxicity in BALB/c mouse xenografted with human HepG2 cells assessed as body weight reduction at 10 mg/kg, ip administered every other day for 17 consecutive days and measured on day 17; type: organism-based; conditions: in vivo, 408 h, time 17 day
Method in brief: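 HepG2 xenografts in 6-week BALB/c nude mice (s.c., 5×10⁶ cells), grouped at 70–100 mm³, n=6; i.p. dosing every other day for 17 days in 5% DMSO/40% PEG300/5% Tween 80/50% saline vehicle; body weight recorded every 2 days.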

HepG2 [16] = experiment: Induction of apoptosis in human HepG2 cells assessed as viable cells at 50 nM incubated for 24 hrs by annexin V-FITC and propidium iodide based flow cytometry analysis (reference value: 95.66 %); type: functional; conditions: read-out: Activity
[17] = Selectivity index, ratio of IC50 for NQO1-deficient human L02 cells to IC50 for human HepG2 cells overexpressing NQO1 incubated for 48 hrs by MTT assay
Method in brief: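 IC50 in LO2 divided by IC50 in HepG2. Both from MTT after 48 h exposure, with absorbance read at 570 nm.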

[18] = target: T1, NAD(P)H dehydrogenase [quinone] 1; experiment: Prodrug release assessed as recombinant NQO1 (unknown origin)-mediated 6-hydroxy-4,4,5,7-tetramethylchroman-2-one formation formation at 20 uM measured after 30 mins in presence of NADPH by HRMS analysis; type: ADME; conditions: 0.5 h; method in brief: as §4
[19] = Toxicity in BALB/c mouse xenografted with assessed as damage in heart at 5 to 10 mg/kg, ip administered every other day for 17 consecutive days and measured on day 17 by H&E staining based light microscopic analysis; type: organism-based; conditions: in vivo, 408 h, dose 5-10 mg/kg, time 17 day; method in brief: as §2
[20] = Metabolic stability in human liver S9 fraction at 10 uM incubated for 9 hrs in presence of NADPH by HPLC analysis; type: ADME, subcellular; conditions: s9, 9 h
Method in brief: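 Pooled human liver S9 fraction (0.5 mg) in 10 mM PBS pH 7.4 with 2% Tween 80, substrate 10 μM, 37 °C; started with 100 μM NADPH, quenched with cold acetonitrile at 0–540 min; centrifuged supernatant analysed by HPLC, UV 292 nm; triplicate.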

[21] = target: T1, NAD(P)H dehydrogenase [quinone] 1; experiment: Prodrug release assessed as recombinant NQO1 (unknown origin)-mediated podophyllotoxin formation at 20 uM measured after 30 mins in presence of NADPH by HRMS analysis; type: ADME; conditions: 0.5 h; method in brief: as §4
[22] = Toxicity in BALB/c mouse xenografted with human HepG2 cells assessed as damage in liver at 5 to 10 mg/kg, ip administered every other day for 17 consecutive days and measured on day 17 by H&E staining based light microscopic analysis; type: organism-based; conditions: in vivo, 408 h, dose 5-10 mg/kg, time 17 day; method in brief: as §2
[23] = Stability of the compound in PBS buffer at 10 uM at pH 5 to 9 incubated for 9 hrs in presence of NADPH by HPLC analysis; type: physicochemical; conditions: pH 5, 9 h
Method in brief: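 No NQO1 present; 10 μM substrate with 100 μM NADPH in PBS containing 2% Tween 80 across pH values 5–9 at 37 °C; timed samples quenched with cold acetonitrile, centrifuged, and quantified by C18 HPLC with UV detection at 292 nm; triplicate.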

[24] = Toxicity in BALB/c mouse xenografted with human HepG2 cells assessed as damage in spleen at 5 to 10 mg/kg, ip administered every other day for 17 consecutive days and measured on day 17 by H&E staining based light microscopic analysis; type: organism-based; conditions: in vivo, 408 h, dose 5-10 mg/kg, time 17 day; method in brief: as §2
HepG2 [25] = experiment: Antitumor activity against human HepG2 cells xenografted in BALB/c nude mouse assessed as tumor growth suppression at 10 mg/kg, ip administered every other day for 17 consecutive days and measured on day 17 by caliper analysis relative to control; type: functional; conditions: 408 h, time 17 day, read-out: TGI
Method in brief: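 BALB/c nude mice, 6 weeks old, given 5×10^6 HepG2 cells s.c. in sterile PBS. Randomized at tumour 70–100 mm³, 6 per group. Dosing i.p. every other day for 17 days in 5% DMSO/40% PEG300/5% Tween-80/50% saline; vehicle arm as control. Caliper volume every 2 days as V = AB²/2. Tumours excised and weighed on day 17; growth inhibition rate calculated.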

Sus scrofa [26] = species: Sus scrofa; experiment: Inhibition of porcine tubulin polymerization at 3 uM measured every 30 secs for 1 hr; method in brief: as §3
[27] = Toxicity in BALB/c mouse xenografted with human HepG2 cells assessed as animal death at 10 mg/kg, ip administered every other day for 17 consecutive days and measured on day 17; type: organism-based; conditions: in vivo, 408 h, time 17 day
Method in brief: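 HepG2 s.c. xenografts in BALB/c nude mice, 6 per group. Compound given i.p. every other day for 17 days in 5% DMSO/40% PEG300/5% Tween-80/50% saline. Deaths recorded over the experimental period. Body weight monitored every 2 days.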

| SMILES | IC50 (L02) [nM] | IC50 (HepG2 [1]) [nM] | IC50 (A549 [2]) [nM] | IC50 (A549 [3]) [nM] | IC50 (A549 [4]) [nM] | IC50 (HepG2 [5]) [nM] | Activity (HepG2 [6]) [%] | Activity (HepG2 [7]) [%] | Activity (HepG2 [13]) [%] | viability at 0.05 µM (HepG2 [16]) [%] | also measured |
| --- | --- | --- | --- | --- | --- | --- | --- | --- | --- | --- | --- |
| COc1cc([C@@H]2c3cc4c(cc3[C@@H](OC(=O)CC(C)(C)C3=C(C)C(=O)C(C)=C(C)C3=O)[C@H]3COC(=O)[C@H]23)OCO4)cc(OC)c1OC | 228 | 107 | 302 | 160 | 315 | 193 | – | – | – | – | – |
| COc1cc([C@@H]2c3cc4c(cc3[C@@H](OC(=O)OCc3ccc(N(C)C(=O)CC(C)(C)C5=C(C)C(=O)C(C)=C(C)C5=O)cc3)[C@H]3COC(=O)[C@H]23)OCO4)cc(OC)c1OC | 312 | 84 | 197 | 100 | 185 | 113 | 1.74 | 18.99 | 15.76 | 63.5 | inhibition (Tubulin (Homo sapiens)): Active; Activity [8]: Non-Toxic; inhibition (Sus scrofa [9]): Active; Activity [10]: Non-Toxic; Stabilty [11]: Stable; Activity (HepG2 [12]): 27.3%; Drug metabolism [14]: Metabolite_Detected; Activity [15]: Non-Toxic; Ratio IC50 [17]: 3.72; Drug metabolism [18]: Metabolite_Detected; Activity [19]: Non-Toxic; Stabilty [20]: Stable; Drug metabolism [21]: Metabolite_Detected; Activity [22]: Non-Toxic; Stabilty [23]: Stable; Activity [24]: Non-Toxic; inhibition in vivo at 10 mg/kg (HepG2 [25]): 64%; inhibition (Sus scrofa [26]): inactive |
| COc1cc([C@@H]2c3cc4c(cc3[C@@H](OC(=O)OCc3ccc(NC(=O)CC(C)(C)C5=C(C)C(=O)C(C)=C(C)C5=O)cc3)[C@H]3COC(=O)[C@H]23)OCO4)cc(OC)c1OC | 452 | 262 | 574 | 274 | 596 | 425 | – | – | – | – | – |
| COc1cc([C@@H]2c3cc4c(cc3[C@H](O)[C@H]3COC(=O)[C@H]23)OCO4)cc(OC)c1OC [PODOFILOX] | 85 | 83 | 338 | 105 | 291 | 209 | 2.88 | 7.38 | 6.08 | 83.7 | Activity [27]: Toxic |
